Laboratory results taken from article PMC11425819 (ACS Omega, 2024).

Columns and labels:
[1] = system: H9C2 cells; assay: Mitochondrial morphology analysis; type: cell-based, rat; details: 10 μM, vs H/R alone
How it was run: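 H9C2 cells were pretreated 12 h with test compound (10 μM), then given 6 h hypoxia and 4 h reoxygenation in 10% FBS DMEM/F12. Cells were stained with MitoTracker and imaged by laser-scanning microscopy (60× oil). Mitochondria were scored as tubular, intermediate or fragmented. The value is the percentage of cells with intermediate or fragmented mitochondria, from 100 cells per experiment over four independent experiments (SEM).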

[2] = system: H9C2 cells; assay: mPTP opening; type: cell-based, rat; details: 10 μM, 12 h pretreatment, H/R, compared with H/R alone, at least four independent experiments
How it was run: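 H9C2 cells were pretreated 12 h with test compound (10 μM), then given 6 h hypoxia alone or H/R; an autophagy inducer (10 μM) served as comparator. Cells were loaded with calcein (2 μM) and CoCl2 (1 mM) in HBSS/Ca2+ for 15 min at 37 °C. Co2+ quenches cytosolic calcein, so retained mitochondrial calcein fluorescence indicates a closed mPTP.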

| SMILES | fragmented mitochondrial appearance after H/R [1] | mitochondrial calcein fluorescence (mPTP opening) [2] |
| --- | --- | --- |
| CC1(C)CC(NC(=O)C[P+](c2ccccc2)(c2ccccc2)c2ccccc2)CC(C)(C)N1[O] [Mito-Tempo] | attenuated the fragmented mitochondrial appearance | – |
| CO[C@H]1C[C@@H]2CC[C@@H](C)[C@@](O)(O2)C(=O)C(=O)N2CCCC[C@H]2C(=O)O[C@H]([C@H](C)C[C@@H]2CC[C@@H](O)[C@H](OC)C2)CC(=O)[C@H](C)/C=C(\C)[C@@H](O)[C@@H](OC)C(=O)[C@H](C)C[C@H](C)/C=C/C=C/C=C/1C [rapamycin] | – | considerably higher |
